Experimental data reported in ChEMBL document CHEMBL1145471, “Small molecule regulators of autophagy identified by an image-based high-throughput screen” (Proc Natl Acad Sci U S A, 2007).
The source made the active and inactive calls. No cut-off for these calls is given here.

Columns and labels:
H4 [1] = assay: Increase in long-lived protein degradation in human H4 cells after 1 hr relative to control; assay type: functional; design: concentration or dose not given beside the values
H4 [2] = assay: Effect on FYVE-RFP+ vesicle intensity per cell in human H4 cells after 4 hrs relative to control; assay type: functional; design: concentration or dose not given beside the values
In short: (§1)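 H4 cells stably expressing FYVE-RFP (H4-FYVE), grown in DMEM with 10% FBS, penicillin/streptomycin and 2 mM L-glutamine at 37°C, 5% CO2, seeded in 96-well plates and exposed to compound. Fixed in 4% paraformaldehyde, nuclei stained with 3 μg/ml DAPI, FYVE-RFP+ vesicles quantified by high-throughput fluorescence microscopy against DMSO control. Triplicate wells, mean ± SD.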

H4 [3] = assay: Effect on FYVE-RFP+ vesicle intensity per cell in human H4 cells after 2 hrs relative to control; assay type: functional; design: concentration or dose not given beside the values; in short: as §1
H4 [4] = assay: Effect on FYVE-RFP+ vesicle intensity per cell in human H4 cells after 8 hrs relative to control; assay type: functional; design: concentration or dose not given beside the values; in short: as §1
H4 [5] = assay: Increase in long-lived protein degradation in human H4 cells after 4 hrs relative to control; assay type: functional; design: concentration or dose not given beside the values
H4 [6] = assay: Increase in light chain 3-GFP+ autophagosome vesicle number per cell in human H4 cells at 7.7 uM after 24 hrs by high throughput fluorescence microscopy relative to control; assay type: functional
In short: (§2)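 H4 cells stably expressing LC3-GFP, kept in DMEM/10% FBS at 37°C, 5% CO2, were seeded in 96-well plates and exposed to compound for 24 h. Cells were then fixed in 4% paraformaldehyde and stained with 3 μg/ml DAPI. Automated fluorescence microscopy scored the number, size and intensity of LC3-GFP spots. Values are percent of DMSO wells, in triplicate, mean ± SD. Rapamycin served as positive control.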

H4 [7] = assay: Induction of light chain 3-GFP level in human H4 cells at 7.7 uM after 24 hrs by high throughput fluorescence microscopy relative to control; assay type: functional; in short: as §2
H4 [8] = assay: Increase in long-lived protein degradation in human H4 cells after 24 hrs relative to control; assay type: functional; design: concentration or dose not given beside the values
H4 [9] = assay: Increase in long-lived protein degradation in human H4 cells after 2 hrs relative to control; assay type: functional; design: concentration or dose not given beside the values
H4 [10] = assay: Increase in light chain 3-GFP+ autophagosome vesicle intensity per cell in human H4 cells at 7.7 uM after 24 hrs by high throughput fluorescence microscopy relative to control; assay type: functional
In short: (§3)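 H4 cells stably expressing LC3-GFP, seeded in 96-well plates and exposed to compound for 24 h; fixed in 4% paraformaldehyde, nuclei stained with 3 μg/ml DAPI. Automated fluorescence microscopy scored number, size and intensity of LC3-GFP spots; values expressed relative to DMSO-treated wells, rapamycin positive control. Triplicate wells, mean ± SD; experiments repeated three times.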

H4 [11] = assay: Increase in light chain 3-GFP+ autophagosome vesicle area per cell in human H4 cells at 7.7 uM after 24 hrs by high throughput fluorescence microscopy relative to control; assay type: functional; in short: as §3
H4 [12] = assay: Increase in light chain 3-GFP+ autophagosome vesicle number per cell in human H4 cells at 3.7 uM after 24 hrs by high throughput fluorescence microscopy relative to control; assay type: functional
In short: (§4)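 H4 cells stably expressing LC3-GFP were grown in DMEM with 10% FBS and 2 mM L-glutamine at 37°C, 5% CO2. They were exposed to each compound for 24 h, with DMSO as negative and rapamycin as positive control. Cells were then fixed in 4% paraformaldehyde and stained with 3 μg/ml DAPI. High-throughput fluorescence imaging scored LC3-GFP spot number, size and intensity, expressed relative to DMSO. Mean ± SD of triplicates; experiments repeated three times.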

[13] = molecular target: T1, Serine/threonine-protein kinase mTOR (Homo sapiens, UniProt P42345); assay: Effect on mTOR phosphorylation in human H4 cells at 3.7 uM after 4 hrs; assay type: cell-based
In short: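 H4 cells exposed to compound for 4 h. Lysates analysed by Western blot with anti-phospho and anti-total mTOR antibodies, with actin as loading control. Rapamycin served as reference.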

H4 [14] = assay: Increase in light chain 3-GFP+ autophagosome vesicle area per cell in human H4 cells at 3.7 uM after 24 hrs by high throughput fluorescence microscopy relative to control; assay type: functional
In short: (§5)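 H4 cells stably expressing LC3-GFP, seeded in 96-well plates and exposed to compound for 24 h; screening concentrations were 3–12 μM, with rapamycin 0.22 μM and bafilomycin A1 0.40 μM. Cells fixed in 4% paraformaldehyde and stained with 3 μg/ml DAPI. Number, size and intensity of LC3-GFP spots measured by high-throughput fluorescence microscopy and expressed as percent of DMSO-treated wells. Rapamycin was the positive control. Triplicate wells, mean ± SD; experiments repeated three times.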

H4 [15] = assay: Reduction of poly(Q) level in human H4 cells expressing EGFP-Q79-HA after 24 hrs; assay type: functional, cell-based
In short: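 H4 cells were transiently transfected with an EGFP-Q79-HA expression vector. The medium was replaced 6 h after transfection and compounds were added. Poly(Q) was detected with anti-HA antibody.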

H4 [16] = assay: Induction of light chain 3-GFP level in human H4 cells at 3.7 uM after 24 hrs by high throughput fluorescence microscopy relative to control; assay type: functional
In short: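 H4 cells stably expressing LC3-GFP, grown in DMEM with 10% FBS, penicillin/streptomycin and 2 mM L-glutamine at 37°C, 5% CO2. Cells were seeded in 96-well plates and exposed to library compounds at 3–12 μM for 24 h, then fixed in 4% paraformaldehyde and stained with 3 μg/ml DAPI. LC3-GFP spot number, size and intensity were measured by high-throughput fluorescence microscopy and expressed relative to DMSO. Triplicates, mean ± SD.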

H4 [17] = assay: Increase in ratio of light chain 3 subunit 2 to light chain 3 subunit 1 in human H4 cells at 3.7 uM after 4 hrs by Western blot; assay type: functional, cell-based
In short: (§6)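 H4 cells were treated with each compound for 4 h, then lysed. Lysates were immunoblotted with anti-LC3 antibody, with actin as loading control. LC3II and LC3I bands were compared as an LC3II/LC3I ratio.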

H4 [18] = assay: Increase in light chain 3-GFP+ autophagosome vesicle intensity per cell in human H4 cells at 3.7 uM after 24 hrs by high throughput fluorescence microscopy relative to control; assay type: functional; in short: as §5
H4 [19] = assay: Increase in FYVE-RFP+ vesicle intensity per cell in human H4 cells after 8 hrs relative to control; assay type: functional; design: concentration or dose not given beside the values; in short: as §1
H4 [20] = assay: Increase in FYVE-RFP+ vesicle intensity per cell in human H4 cells after 4 hrs relative to control; assay type: functional; design: concentration or dose not given beside the values; in short: as §1
H4 [21] = assay: Increase in light chain 3-GFP+ autophagosome vesicle number per cell in human H4 cells at 0.2 uM after 24 hrs by high throughput fluorescence microscopy relative to control; assay type: functional; in short: as §4
H4 [22] = assay: Induction of light chain 3-GFP level in human H4 cells at 0.2 uM after 24 hrs by high throughput fluorescence microscopy relative to control; assay type: functional
[23] = molecular target: T1, Serine/threonine-protein kinase mTOR; assay: Effect on mTOR phosphorylation in human H4 cells at 0.2 uM after 4 hrs; assay type: cell-based
In short: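 H4 cells treated with compound for 4 h; lysates analysed by Western blot using anti-phospho/non-phospho mTOR antibody, with actin as loading control; rapamycin used for comparison. Cells grown in DMEM with 10% FBS, penicillin/streptomycin, 2 mM L-glutamine at 37°C, 5% CO2.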

H4 [24] = assay: Increase in light chain 3-GFP+ autophagosome vesicle area per cell in human H4 cells at 0.2 uM after 24 hrs by high throughput fluorescence microscopy relative to control; assay type: functional; in short: as §5
H4 [25] = assay: Increase in light chain 3-GFP+ autophagosome vesicle intensity per cell in human H4 cells at 0.2 uM after 24 hrs by high throughput fluorescence microscopy relative to control; assay type: functional; in short: as §5
H4 [26] = assay: Increase in ratio of light chain 3 subunit 2 to light chain 3 subunit 1 in human H4 cells at 0.2 uM after 4 hrs by Western blot; assay type: functional, cell-based; in short: as §6

Compound | Activity (H4 [1]) | Activity (H4 [2]) | Activity (H4 [3]) | Activity (H4 [4]) | Activity (H4 [5]) | Activity (H4 [8]) | Activity (H4 [9]) | Activity (H4 [15]) | also measured
CN1CCN(C2=Nc3cc(Cl)ccc3Nc3ccccc32)CC1 [CLOZAPINE] | 115.64% | 74.79% | 64.04% | 78.38% | 11.93% | 119.5% | 125.71% | – | Activity (H4 [6]): 216.53%; Activity (H4 [7]): 139.18%; Activity (H4 [10]): 350.13%; Activity (H4 [11]): 275.5%
CCCCc1oc2ccccc2c1C(=O)c1cc(I)c(OCCN(CC)CC)c(I)c1 [AMIODARONE] | 101.32% | 89.23% | 92.5% | 83.45% | 110.75% | 116.73% | 122.42% | Dose-dependent effect | Activity (H4 [12]): 189.25%; Activity [13]: inactive; Activity (H4 [14]): 236.64%; Activity (H4 [16]): 138.5%; Activity (H4 [17]): Active; Activity (H4 [18]): 327.25%
CO[C@H]1C[C@@H]2CC[C@@H](C)[C@@](O)(O2)C(=O)C(=O)N2CCCC[C@H]2C(=O)O[C@H]([C@H](C)C[C@@H]2CC[C@@H](O)[C@H](OC)C2)CC(=O)[C@H](C)/C=C(\C)[C@@H](O)[C@@H](OC)C(=O)[C@H](C)C[C@H](C)/C=C/C=C/C=C/1C [SIROLIMUS] | 159.89% | – | – | – | 149.89% | 165.87% | 171.67% | Dose-dependent effect | Activity (H4 [19]): 152.35%; Activity (H4 [20]): 131.41%; Activity (H4 [21]): 205.66%; Activity (H4 [22]): 88.62%; AC50 [23]: Not Active; Activity (H4 [24]): 259.68%; Activity (H4 [25]): 285.38%; Activity (H4 [26]): Active
